Experimental data: ChEMBL document CHEMBL2146455, “Structure-activity studies on the spiroketal moiety of a simplified analogue of debromoaplysiatoxin with antiproliferative activity” (J Med Chem, 2012)
pKi: −log10 of the molar value.

Legend:
[1] = n-Octanol-water partition coefficient, log P of the compound by HPLC analysis; type: physicochemical
[2] = system: Raji; assay: Tumor promoting activity in human Raji cells assessed as induction of EBV-early antigen activation after 48 hrs by FITC staining based indirect immunofluorescence assay; type: cell-based
In short: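 Raji cells (5 × 10⁵/mL) were grown in RPMI 1640 with 10% FBS at 37 °C and 5% CO₂, with 4 mM sodium n-butyrate as synergist. Compounds were tested at 10, 100 or 1000 nM final, with DMSO at 0.4% final, for 48 h. Cell smears were stained by indirect immunofluorescence using NPC patient serum and FITC anti-human IgG. At least 500 cells were counted and the percentage of EA-positive cells recorded.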

[3] = system: MDA-MB-231; assay: Growth inhibition of human MDA-MB-231 cells after 48 hrs by sulforhodamine B assay; type: functional; settings: MDA-MB-231, 48 h
In short: (§1)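 Cell line from a 39-line human cancer panel, grown in RPMI 1640 with 5% FBS and attached overnight. Exposed 48 h to drug at 10⁻⁸ to 10⁻⁴ M (tenfold steps). Sulforhodamine B read at 525 nm against control and time-0 wells. % growth = 100[(T − T₀)/(C − T₀)] from duplicate points; GI₅₀ is the level giving 50.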

[4] = biological target: Protein kinase C delta type (Homo sapiens, UniProt Q05655); assay: Inhibition of [3H]PDBu binding to PKCdelta C1B domain
In short: (§2)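 Displacement of [³H]PDBu (20 nM) from synthetic PKC C1 peptides (10−20 nM; about 3 nM properly folded) in 50 mM Tris-maleate, pH 7.4 at 4 °C. Buffer held 50 μg/mL phosphatidylserine and 3 mg/mL bovine γ-globulin, with inhibitor at various concentrations. IC₅₀ taken from 50% loss of specific binding by probit; Ki by the Sharkey–Blumberg method.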

[5] = biological target: Protein kinase C theta type (Homo sapiens, UniProt Q04759); assay: Inhibition of [3H]PDBu binding to PKCtheta C1B domain; in short: as §2
[6] = Growth inhibition of human HBC4 cells after 48 hrs by sulforhodamine B assay; type: functional; settings: HBC4, 48 h; in short: as §1
[7] = biological target: Protein kinase C beta type (Homo sapiens, UniProt P05771); assay: Inhibition of [3H]PDBu binding to PKCbeta C1A domain; in short: as §2
[8] = system: HCC 2998; assay: Growth inhibition of human HCC2998 cells after 48 hrs by sulforhodamine B assay; type: functional; settings: HCC 2998, 48 h; in short: as §1
[9] = system: SNB-78; assay: Growth inhibition of human SNB-78 cells after 48 hrs by sulforhodamine B assay; type: functional; settings: SNB-78, 48 h; in short: as §1
[10] = system: NCI-H460; assay: Growth inhibition of human NCI-H460 cells after 48 hrs by sulforhodamine B assay; type: functional; settings: NCI-H460, 48 h; in short: as §1
[11] = system: St-4; assay: Growth inhibition of human St-4 cells after 48 hrs by sulforhodamine B assay; type: functional; settings: St-4, 48 h; in short: as §1
[12] = system: A549; assay: Growth inhibition of human A549 cells after 48 hrs by sulforhodamine B assay; type: functional; settings: A549, 48 h; in short: as §1
[13] = system: Raji; assay: Tumor promoting activity in human Raji cells assessed as induction of EBV-early antigen activation at 1 uM after 48 hrs by FITC staining based indirect immunofluorescence assay; type: cell-based
In short: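 Raji B-lymphoblastoid cells (5 × 10⁵/mL) held 48 h at 37 °C, 5% CO₂, in RPMI 1640 with 10% FBS. Medium contained 4 mM sodium n-butyrate and compound at 10, 100 or 1000 nM final, with 0.4% DMSO final. Smears stained by indirect immunofluorescence using NPC patient serum and FITC anti-human IgG. At least 500 cells counted; result given as % EA-positive.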

[14] = biological target: Protein kinase C gamma type (Homo sapiens, UniProt P05129); assay: Inhibition of [3H]PDBu binding to PKCgamma C1A domain; in short: as §2
[15] = biological target: Protein kinase C eta type (Homo sapiens, UniProt P24723); assay: Inhibition of [3H]PDBu binding to PKCeta C1B domain; in short: as §2
[16] = system: LOX IMVI; assay: Growth inhibition of human LOXIMVI cells after 48 hrs by sulforhodamine B assay; type: functional; in short: as §1
[17] = biological target: T1, Protein kinase C epsilon type (Homo sapiens, UniProt Q02156); assay: Inhibition of [3H]PDBu binding to PKCepsilon C1B domain; in short: as §2
T1 sequence (Q02156 whole entry): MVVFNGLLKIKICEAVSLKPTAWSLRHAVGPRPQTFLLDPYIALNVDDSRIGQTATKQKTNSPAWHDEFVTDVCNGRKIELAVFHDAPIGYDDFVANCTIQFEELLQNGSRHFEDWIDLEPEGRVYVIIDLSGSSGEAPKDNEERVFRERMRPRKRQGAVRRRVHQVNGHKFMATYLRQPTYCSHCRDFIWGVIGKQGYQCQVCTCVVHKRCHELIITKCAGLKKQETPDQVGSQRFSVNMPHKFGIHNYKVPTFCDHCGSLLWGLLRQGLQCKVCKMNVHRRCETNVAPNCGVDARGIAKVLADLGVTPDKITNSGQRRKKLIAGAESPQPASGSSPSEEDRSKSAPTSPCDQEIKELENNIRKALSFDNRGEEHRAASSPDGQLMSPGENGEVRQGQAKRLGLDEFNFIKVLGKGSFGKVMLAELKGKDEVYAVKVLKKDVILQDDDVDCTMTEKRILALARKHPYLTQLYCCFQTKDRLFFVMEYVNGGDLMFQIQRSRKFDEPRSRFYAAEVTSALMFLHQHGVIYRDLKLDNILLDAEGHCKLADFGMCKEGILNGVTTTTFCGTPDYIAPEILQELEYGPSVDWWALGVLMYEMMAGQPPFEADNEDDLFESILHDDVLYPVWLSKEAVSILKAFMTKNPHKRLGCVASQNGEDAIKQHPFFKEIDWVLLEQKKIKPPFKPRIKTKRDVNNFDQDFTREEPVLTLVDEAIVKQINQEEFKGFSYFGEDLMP

[18] = biological target: Protein kinase C alpha type (Homo sapiens, UniProt P17252); assay: Inhibition of [3H]PDBu binding to PKCalpha C1A domain; in short: as §2
[19] = system: Mus musculus; assay: Tumor promoting activity in ICR mouse assessed as effect on DMBA-mediated skin carcinogenesis at 8.5 nmol administered 1 week after DMBA challenge twice weekly measured after 20 weeks by two-stage carcinogenesis test; type: organism-based; settings: in vivo, 3360 h
In short: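 Two-stage skin carcinogenesis in ICR mice, with 10 mice per group. The back skin was initiated with a single 390 nmol DMBA dose, then treated with the test compound. The control group received DMBA plus 1.7 nmol TPA. Read-outs were percentage of tumor-bearing mice and papillomas per mouse, compared by Fisher's exact test and Welch's t-test (p < 0.05).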

[20] = system: Mus musculus; assay: Tumor promoting activity in ICR mouse assessed as effect on DMBA-mediated skin carcinogenesis at 1.7 nmol administered 1 week after DMBA challenge twice weekly measured by two-stage carcinogenesis test; type: organism-based; settings: in vivo, 168 h
In short: (§3)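 Two-stage mouse skin model in ICR mice, 10 per group. Back skin initiated with a single 390 nmol dose of DMBA, then promoted with 1.7 nmol of test compound; TPA served as control. Scored as tumor-bearing mice (%), compared by Fisher's exact test, and papillomas per mouse, compared by Welch's t-test; p < 0.05.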

[21] = system: Mus musculus; assay: Tumor promoting activity in ICR mouse assessed as effect on DMBA-mediated skin carcinogenesis at 1.7 nmol administered 1 week after DMBA challenge twice weekly measured after 11 weeks by two-stage carcinogenesis test; type: organism-based; settings: in vivo, 1848 h; in short: as §3
[22] = system: Mus musculus; assay: Tumor promoting activity in DMBA treated ICR mouse assessed as number of papillomas at 1.7 nmol administered 1 week after DMBA challenge twice weekly measured after 20 weeks by two-stage carcinogenesis test; type: organism-based; settings: in vivo, 3360 h; in short: as §3
[23] = system: Mus musculus; assay: Tumor promoting activity in ICR mouse assessed as effect on DMBA-mediated skin carcinogenesis at 1.7 nmol administered 1 week after DMBA challenge twice weekly measured after 6 weeks by two-stage carcinogenesis test; type: organism-based; settings: in vivo, 1008 h; in short: as §3

Chain of Protein kinase C theta type (Q04759 whole entry, the tested form may be a part): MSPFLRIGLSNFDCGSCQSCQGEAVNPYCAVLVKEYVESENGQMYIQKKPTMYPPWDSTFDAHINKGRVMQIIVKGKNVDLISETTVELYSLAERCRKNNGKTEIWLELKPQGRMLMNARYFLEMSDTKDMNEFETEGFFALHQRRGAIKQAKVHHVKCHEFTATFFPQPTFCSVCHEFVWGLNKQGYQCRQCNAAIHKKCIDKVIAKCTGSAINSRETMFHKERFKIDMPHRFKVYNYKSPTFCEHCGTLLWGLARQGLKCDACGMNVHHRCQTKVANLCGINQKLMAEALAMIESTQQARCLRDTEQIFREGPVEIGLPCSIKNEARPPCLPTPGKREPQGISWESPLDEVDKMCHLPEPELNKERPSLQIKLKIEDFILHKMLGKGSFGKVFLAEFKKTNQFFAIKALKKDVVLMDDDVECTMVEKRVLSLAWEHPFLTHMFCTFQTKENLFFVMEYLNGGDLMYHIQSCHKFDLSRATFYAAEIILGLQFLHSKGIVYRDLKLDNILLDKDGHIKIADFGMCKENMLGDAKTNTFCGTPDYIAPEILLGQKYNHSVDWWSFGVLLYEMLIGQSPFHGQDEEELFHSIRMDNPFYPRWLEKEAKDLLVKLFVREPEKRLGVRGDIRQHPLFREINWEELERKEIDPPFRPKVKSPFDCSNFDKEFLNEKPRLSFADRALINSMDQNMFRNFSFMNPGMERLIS
Chain of Protein kinase C beta type (P05771 whole entry, the tested form may be a part): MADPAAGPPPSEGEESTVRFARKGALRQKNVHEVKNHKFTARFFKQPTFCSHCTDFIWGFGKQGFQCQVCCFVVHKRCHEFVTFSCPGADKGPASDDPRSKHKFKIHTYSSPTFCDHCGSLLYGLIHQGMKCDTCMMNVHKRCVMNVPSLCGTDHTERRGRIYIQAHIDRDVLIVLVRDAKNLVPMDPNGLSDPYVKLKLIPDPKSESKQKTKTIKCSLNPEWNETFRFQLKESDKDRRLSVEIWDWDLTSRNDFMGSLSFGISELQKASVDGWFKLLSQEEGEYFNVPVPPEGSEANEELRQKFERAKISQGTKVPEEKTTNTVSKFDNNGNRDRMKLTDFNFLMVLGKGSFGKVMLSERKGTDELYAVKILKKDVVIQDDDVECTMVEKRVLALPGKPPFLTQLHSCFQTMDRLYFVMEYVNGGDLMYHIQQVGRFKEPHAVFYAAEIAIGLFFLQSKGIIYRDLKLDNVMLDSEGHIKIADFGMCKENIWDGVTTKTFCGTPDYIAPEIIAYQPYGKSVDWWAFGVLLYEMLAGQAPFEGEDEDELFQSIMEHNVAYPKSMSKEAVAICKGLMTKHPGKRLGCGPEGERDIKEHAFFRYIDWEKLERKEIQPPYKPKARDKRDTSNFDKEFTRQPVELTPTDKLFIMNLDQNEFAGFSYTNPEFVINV
Chain of Protein kinase C delta type (Q05655 whole entry, the tested form may be a part): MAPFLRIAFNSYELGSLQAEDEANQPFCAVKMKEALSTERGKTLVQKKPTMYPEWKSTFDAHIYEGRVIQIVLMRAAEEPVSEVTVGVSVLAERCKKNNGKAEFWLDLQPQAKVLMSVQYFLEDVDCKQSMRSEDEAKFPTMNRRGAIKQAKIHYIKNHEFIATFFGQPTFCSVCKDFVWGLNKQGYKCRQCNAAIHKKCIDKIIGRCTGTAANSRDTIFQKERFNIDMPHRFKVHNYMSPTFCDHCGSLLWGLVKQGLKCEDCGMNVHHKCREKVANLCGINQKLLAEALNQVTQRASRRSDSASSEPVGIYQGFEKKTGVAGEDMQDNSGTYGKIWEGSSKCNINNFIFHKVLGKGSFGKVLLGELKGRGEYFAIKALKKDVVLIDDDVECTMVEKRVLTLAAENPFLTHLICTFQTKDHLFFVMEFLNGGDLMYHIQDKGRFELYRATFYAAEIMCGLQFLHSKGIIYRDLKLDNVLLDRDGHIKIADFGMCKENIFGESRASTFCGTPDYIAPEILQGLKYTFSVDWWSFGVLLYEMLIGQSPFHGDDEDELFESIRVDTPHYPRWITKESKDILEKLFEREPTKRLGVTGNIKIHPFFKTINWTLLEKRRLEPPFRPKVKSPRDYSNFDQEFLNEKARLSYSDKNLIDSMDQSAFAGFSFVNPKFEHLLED
Chain of Protein kinase C eta type (P24723 whole entry, the tested form may be a part): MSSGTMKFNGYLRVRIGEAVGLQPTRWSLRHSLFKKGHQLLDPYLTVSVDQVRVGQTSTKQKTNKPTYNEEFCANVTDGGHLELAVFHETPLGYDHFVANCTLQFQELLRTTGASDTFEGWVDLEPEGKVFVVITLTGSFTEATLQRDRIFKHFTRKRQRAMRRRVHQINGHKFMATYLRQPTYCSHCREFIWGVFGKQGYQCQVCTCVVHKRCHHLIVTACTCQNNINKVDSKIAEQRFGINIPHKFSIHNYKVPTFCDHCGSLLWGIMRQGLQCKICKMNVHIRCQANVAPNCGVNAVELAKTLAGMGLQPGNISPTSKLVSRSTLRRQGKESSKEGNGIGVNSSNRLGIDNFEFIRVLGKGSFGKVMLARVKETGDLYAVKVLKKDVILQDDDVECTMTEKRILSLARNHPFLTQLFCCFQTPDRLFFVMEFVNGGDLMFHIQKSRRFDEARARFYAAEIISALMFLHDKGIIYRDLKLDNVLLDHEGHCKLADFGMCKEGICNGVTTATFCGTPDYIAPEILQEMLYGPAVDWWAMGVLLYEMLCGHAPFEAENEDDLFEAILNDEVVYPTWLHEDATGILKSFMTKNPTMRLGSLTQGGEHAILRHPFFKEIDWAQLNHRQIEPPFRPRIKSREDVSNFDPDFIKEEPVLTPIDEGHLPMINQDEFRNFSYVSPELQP

Row | Structure (SMILES) | logP [1] | GI50 [3] | pKi [4] | pKi [5] | GI50 [6] | pKi [7] | GI50 [8] | GI50 [9] | GI50 [10] | GI50 [11] | GI50 [12] | Activity [13] | pKi [14] | pKi [15] | GI50 [16] | pKi [17] | pKi [18] | also measured
1 | CC1(C)CC[C@@H]2CC(=O)O[C@@H](CO)CC(=O)O[C@@H]3C[C@@H](CCCCc4cccc(O)c4)O[C@@]1(C3)O2 | 3.3 | – | – | – | – | – | – | – | – | – | – | – | – | – | – | – | – | Activity [2]: Toxic
2 | C[C@@H]1CC(C)(C)[C@@]23C[C@@H](C[C@@H](CCCCc4cccc(O)c4)O2)OC(=O)C[C@H](CO)OC(=O)C[C@@H]1O3 | 3.7 | 1550 nM | 8.48 | 8.54 | 275 nM | 7.82 | 4070 nM | 17400 nM | 1260 nM | 6030 nM | 7410 nM | < 10% | 7.92 | 8.23 | 4170 nM | 7.77 | 7.82 | –
3 | C[C@H]1[C@@H]2C[C@@]3(O[C@H](CCC3(C)C)CC(=O)O[C@@H](CO)CC(=O)O2)O[C@@H]1CCCCc1cccc(O)c1 | 3.6 | 126 nM | 9.34 | 9.27 | 33.1 nM | 7.92 | 339 nM | 891 nM | 85.1 nM | 575 nM | 977 nM | < 10% | 8.26 | 9.35 | 617 nM | 8.70 | 8.33 | Activity [19]: Non-toxic
4 | CO[C@@H](CC[C@H](C)[C@H]1O[C@@]23C[C@H](OC(=O)C[C@H]([C@@H](C)O)OC(=O)C[C@](O)(O2)[C@H](C)CC3(C)C)[C@@H]1C)c1cccc(O)c1 [DEBROMOAPLYSIATOXIN] | 4.4 | 933 nM | 9.70 | 9.96 | 339 nM | 9.77 | 813 nM | 15800 nM | 347 nM | 363 nM | 1150 nM | Toxic | 9.42 | 9.96 | 2040 nM | 9.20 | 9.59 | Activity [20]: Toxic
5 | CCCCCCCCCCCCCC(=O)O[C@@H]1[C@@H](C)[C@@]2(O)[C@@H](C=C(CO)C[C@]3(O)C(=O)C(C)=C[C@@H]23)[C@@H]2C(C)(C)[C@]12OC(C)=O [PHORBOL MYRISTATE ACETATE] | – | – | – | – | – | – | – | – | – | – | – | Toxic | – | – | – | – | – | Activity [21]: 100%; Activity [22]: Toxic; Activity [23]: Toxic
